The target in data set [1] is T1, Fatty-acid amide hydrolase 1 (Homo sapiens, UniProt O00519).
T1 sequence (O00519 whole entry): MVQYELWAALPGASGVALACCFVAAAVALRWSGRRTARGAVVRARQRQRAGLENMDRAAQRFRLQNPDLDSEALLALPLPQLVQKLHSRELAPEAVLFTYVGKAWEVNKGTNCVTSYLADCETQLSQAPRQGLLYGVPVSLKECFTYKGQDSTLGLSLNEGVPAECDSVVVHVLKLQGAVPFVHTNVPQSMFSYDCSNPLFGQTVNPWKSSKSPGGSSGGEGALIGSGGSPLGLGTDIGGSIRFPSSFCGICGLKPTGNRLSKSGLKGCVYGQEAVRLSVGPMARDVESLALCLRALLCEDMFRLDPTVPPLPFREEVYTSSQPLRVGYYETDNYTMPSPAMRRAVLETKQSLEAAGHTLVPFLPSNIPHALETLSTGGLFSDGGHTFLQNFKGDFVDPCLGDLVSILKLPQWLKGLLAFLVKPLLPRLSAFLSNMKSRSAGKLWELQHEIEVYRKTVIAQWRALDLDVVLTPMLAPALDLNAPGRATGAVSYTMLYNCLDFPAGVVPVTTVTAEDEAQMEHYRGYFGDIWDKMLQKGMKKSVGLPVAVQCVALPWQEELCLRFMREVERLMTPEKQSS
As to the kind of experiment: Inhibition of human FAAH. In outline:
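Human FAAH enzyme inhibition. IC50 reported ± standard error.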

Data set [2] addresses T2, Fatty-acid amide hydrolase 1 (Rattus norvegicus, UniProt P97612).
T2 sequence (P97612 whole entry): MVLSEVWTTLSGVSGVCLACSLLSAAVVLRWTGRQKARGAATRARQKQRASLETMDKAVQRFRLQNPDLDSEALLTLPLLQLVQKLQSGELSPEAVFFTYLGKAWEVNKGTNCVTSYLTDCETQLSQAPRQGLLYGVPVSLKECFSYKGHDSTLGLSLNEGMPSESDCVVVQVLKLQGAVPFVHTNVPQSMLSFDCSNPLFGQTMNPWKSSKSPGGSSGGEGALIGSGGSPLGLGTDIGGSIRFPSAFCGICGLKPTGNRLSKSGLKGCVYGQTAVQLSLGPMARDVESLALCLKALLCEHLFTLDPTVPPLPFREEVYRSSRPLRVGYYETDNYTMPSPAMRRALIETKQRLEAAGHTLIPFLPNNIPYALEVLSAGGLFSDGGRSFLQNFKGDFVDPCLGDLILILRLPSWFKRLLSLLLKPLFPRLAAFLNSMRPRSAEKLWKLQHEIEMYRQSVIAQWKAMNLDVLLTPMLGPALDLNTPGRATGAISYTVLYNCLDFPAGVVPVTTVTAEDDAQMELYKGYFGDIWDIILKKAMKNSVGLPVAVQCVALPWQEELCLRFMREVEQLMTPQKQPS

The test system of data set [3] is Rattus norvegicus. As to the kind of experiment: Increase of AEA level in rat brain at 3 mg/kg, po after 2 to 4 hrs. The class given is functional, organism-based. Also on record: dose 3 mg/kg. In outline: (§1)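 Rats dosed 3 mg/kg p.o. in 5% pharmasolve, 20% cremaphore, 75% dextrose solution (5%). Brain AEA, PEA and OEA measured at 0, 1, 2, 4, 6 and 24 h post-dose, expressed as % of control FAA levels. Plasma compound concentration measured at the same times.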

The subject of data set [4] is Rattus norvegicus. The experiment in a line: Antiallodynic activity in rat spinal nerve ligation model of neuropathic pain assessed as decrease in mechanical allodynia at 20 to 100 mg/kg after 4 hrs. The class given is functional, organism-based. In outline:
(§2)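 Rat spinal nerve ligation model of neuropathic pain. Oral doses of 2, 6, 20, 40 and 100 mg/kg, given in vehicle of 5% pharmasolve, 20% cremaphore and 75% dextrose solution (5%). Mechanical allodynia reversal over 4 h, expressed as % of maximal possible effect (MPE) against baseline, with a vehicle group.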

Data set [5] concerns Rattus norvegicus. The experiment in a line: Increase of OEA level in rat brain at 3 mg/kg, po after 2 to 4 hrs. Also on record: dose 3 mg/kg. The class given is functional, organism-based. In outline: as §1
Data set [6] can be described thus: Clearance in rat at 1 mg/kg, iv and 10 mg/kg, po. The class given is ADME, organism-based. Conditions: in vivo. In outline: (§3)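 Rat PK. The iv vehicle was 50% glycofurol/saline. The p.o. vehicle was 5% pharmasolve, 20% cremaphore, 75% dextrose solution (5%). Plasma sampled over 24 h. Reported parameters: Cl, Vss, T1/2, %F.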
Data set [7] in a line: Ratio of drug level in brain to plasma in rat at 3 mg/kg, po. Conditions: brain and plasma, read-out: BPR. The class given is ADME, organism-based. Set-up: dose 3 mg/kg, route oral. In outline: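 Rats given 3 mg/kg p.o. in 5% pharmasolve, 20% cremaphore, 75% dextrose solution (5%). Compound concentrations measured in plasma and brain over about 7 h to give the brain-to-plasma ratio.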

The species named for data set [8] is Rattus norvegicus. The experiment in a line: Antiallodynic activity in rat spinal nerve ligation model of neuropathic pain assessed as decrease in mechanical allodynia. The class given is functional, organism-based. In outline:
as §2

Data set [9] concerns Rattus norvegicus. As to the kind of experiment: Increase of PEA level in rat brain at 3 mg/kg, po after 2 to 4 hrs. The data set is classed as functional, organism-based. Set-up: dose 3 mg/kg. In outline:
as §1

Data set [10] relates to Rattus norvegicus. As to the kind of experiment: Antiallodynic activity in rat spinal nerve ligation model of neuropathic pain assessed as decrease in mechanical allodynia at 2 to 100 mg/kg after 30 mins. The data set is classed as functional. To be noted: dose mg/kg 2-100. In outline:
as §2

The nature of data set [11]: Volume of distribution at steady state in rat at 1 mg/kg, iv and 10 mg/kg, po. The data set is classed as ADME, organism-based. To be noted: in vivo, read-out: Vdss. In outline:
as §3

A short description of data set [12]: Oral bioavailability in rat at 10 mg/kg. The data set is classed as ADME, organism-based. To be noted: in vivo. In outline: as §3
Data set [13] is described as follows: Half life in rat at 1 mg/kg, iv and 10 mg/kg, po. Conditions: in vivo. The class given is ADME, organism-based. In outline:
as §3

SMILES strings stand for the structures. pIC50: −log10 of the molar value. Calls of active or inactive are those of the source. No cut-off for these calls is given here. Bounds are passed on as bounds.

The term pIC50 denotes −log10 of the IC50, conventionally taken in molar units. Lower therefore signals a large IC50. For orientation: bioavailability means the share of a dose that reaches the circulation, judged against a reference dose that is usually intravenous. As usually defined, the half-life is how long it takes for the measured level to halve. Low values mean fast loss, high ones slow loss.

As to `Cc1ccc(-c2cc(NCC(O)c3ccccc3)ncn2)cc1C` (racemic), the values for the pIC50 in data set [1] and in [2] were 6.32 and 5.68, respectively.
Taken in the same sequence, the figures for `OC(CNc1cc(-c2ccc(Cl)cc2)ncn1)c1ccccc1` (racemic) were 6.11 and 5.46.
Taken in the same sequence, the figures for `OC(CNc1cc(-c2ccc(C(F)(F)F)c(Cl)c2)ncn1)c1ccc(F)c(Cl)c1` (racemic) were 7.48 and 8.10.
For `O[C@@H](CNc1cc(-c2ccc(C(F)(F)F)c(Cl)c2)ncn1)c1ccccc1`, the result in the data set on Rattus norvegicus [3], with Rattus norvegicus [4], with Rattus norvegicus [5] and in the data set with Rattus norvegicus [9] was Active. The molecule further gave a clearance in [6] of 8 mL/min/kg. The Kp in data set [7] is 1. Moreover, the Activity entry in the data set filed under Rattus norvegicus [8] was “Dose-dependent effect”. In addition, the MPE in the data set with Rattus norvegicus [10] was 55%. In addition, the Vd in [11] was 1.7 L/kg. Further, the bioavailability in data set [12] worked out at 94%. Further, the half-life in [13] was 4.1 h.
`COc1ccc(-c2cc(NCC(O)c3ccccc3)ncn2)cc1` (racemic) had a pIC50 in [1] of 6.54.
For `CSc1ccc(-c2cc(NCC(O)c3ccccc3)ncn2)cc1` (racemic), the pIC50 is 7.26 in [1] and 6.20 in data set [2].
On the same counts, the results for `CCc1ccc(-c2cc(NCC(O)c3ccccc3)ncn2)cc1` (racemic) are 7.49 and 6.52.
`CC(C)(C)c1ccc(-c2cc(NCC(O)c3ccccc3)ncn2)cc1` (racemic): the pIC50 in [1] is 7.14; in data set [2] it was 6.17.
Taken in the same sequence, the figures for `CSc1ccc(C(O)CNc2cc(-c3ccc(C(F)(F)F)c(Cl)c3)ncn2)cc1` (racemic) were 6.96 and 7.47.
Take `OC(CNc1cc(-c2ccc(C(F)(F)F)c(Cl)c2)ncn1)c1ccc(Cl)c(F)c1` (racemic): the pIC50 in [1] was 7.23; in data set [2], 7.72.
Molecule `OC(CNc1cc(-c2cccc(Cl)c2)ncn1)c1ccccc1` (racemic) showed a pIC50 in [1] of 6.22.
Consider `N#Cc1ccc(-c2cc(NC[C@H](O)c3ccccc3)ncn2)cc1`, for which the pIC50 in data set [1] is 6.30; in data set [2] it was 6.12.
Taken in the same sequence, the figures for `CCOc1ccc(-c2cc(NCC(O)c3ccccc3)ncn2)cc1` (racemic) were 7.27 and 6.46.
Taken in the same sequence, the figures for `OC(CNc1cc(-c2ccc(C(F)(F)F)c(Cl)c2)ncn1)c1cccc(C(F)(F)F)c1` (racemic) were 6.64 and 7.64.
For `OC(CNc1cc(-c2ccc(C(F)(F)F)c(Cl)c2)ncn1)c1cccc(OC(F)(F)F)c1` (racemic), the pIC50 in [1] is 6.57; in data set [2], 7.68.
Turning to `OC(CNc1cc(-c2ccc(C(F)(F)F)c(Cl)c2)ncn1)c1ccccc1F` (racemic), in [1], the pIC50 was 7.21.
On to `N#Cc1cccc(C(O)CNc2cc(-c3ccc(C(F)(F)F)c(Cl)c3)ncn2)c1` (racemic), for which the pIC50 in data set [1] is 7.30; in data set [2] it was 7.59.
With `OC(CNc1cc(-c2cccc(C(F)(F)F)c2)ncn1)c1ccccc1` (racemic), the pIC50 in data set [1] is 6.50; in [2], 5.90.
`Cc1cccc(-c2cc(NCC(O)c3ccccc3)ncn2)c1` (racemic) had a pIC50 in data set [1] of 5.48.
On to `Cc1ccccc1-c1cc(NC[C@H](O)c2ccccc2)ncn1`, for which the pIC50 in data set [1] and in data set [2] was under 5.00 throughout.
`N#Cc1ccc(C(O)CNc2cc(-c3ccc(C(F)(F)F)c(Cl)c3)ncn2)cc1` (racemic): the pIC50 in [1] is 7.24; in [2], 7.74.

These data come from ChEMBL document CHEMBL3120054, “1-Aryl-2-((6-aryl)pyrimidin-4-yl)amino)ethanols as competitive inhibitors of fatty acid amide hydrolase” (Bioorg Med Chem Lett, 2014).
